From ChEMBL document CHEMBL4043075, “Development of Fluorinated Analogues of Perhexiline with Improved Pharmacokinetic Properties and Retained Efficacy” (J Med Chem, 2017)
Each block holds one compound with its values, some of them ahead of it. Activity calls are given as the source filed them. The rule behind the calls is not given here.

How the values were obtained:
[1] = Half life in Sprague-Dawley rat liver microsomes at 3 uM up to 45 mins in presence of NADPH by LC-MS/MS analysis; format: ADME, microsome
[2] = Half life in human liver microsomes at 3 uM up to 45 mins in presence of NADPH by LC-MS/MS analysis; format: ADME, microsome
[3] = Stability of the compound in pH 7.4 PBS buffer at 37 degC after 1 hr; format: physicochemical; settings: pH 7.4, 1 h
Method in brief: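 Compound incubated 1 h in pH 7.4 PBS at 37 °C, then checked for decomposition.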

[4] = target: T1, Carnitine O-palmitoyltransferase 1, muscle isoform (Rattus norvegicus, UniProt Q63704); assay: Inhibition of Wistar rat heart mitochondrial CPT-1 assessed as reduction in conversion of palmitoyl CoA and L-carnitine into palmitoylcarnitine preincubated for 3 mins followed by L-carnitine and palmitoyl CoA addition measured for 3.5 mins by spectrophotometric analysis
T1 sequence (Q63704 whole entry): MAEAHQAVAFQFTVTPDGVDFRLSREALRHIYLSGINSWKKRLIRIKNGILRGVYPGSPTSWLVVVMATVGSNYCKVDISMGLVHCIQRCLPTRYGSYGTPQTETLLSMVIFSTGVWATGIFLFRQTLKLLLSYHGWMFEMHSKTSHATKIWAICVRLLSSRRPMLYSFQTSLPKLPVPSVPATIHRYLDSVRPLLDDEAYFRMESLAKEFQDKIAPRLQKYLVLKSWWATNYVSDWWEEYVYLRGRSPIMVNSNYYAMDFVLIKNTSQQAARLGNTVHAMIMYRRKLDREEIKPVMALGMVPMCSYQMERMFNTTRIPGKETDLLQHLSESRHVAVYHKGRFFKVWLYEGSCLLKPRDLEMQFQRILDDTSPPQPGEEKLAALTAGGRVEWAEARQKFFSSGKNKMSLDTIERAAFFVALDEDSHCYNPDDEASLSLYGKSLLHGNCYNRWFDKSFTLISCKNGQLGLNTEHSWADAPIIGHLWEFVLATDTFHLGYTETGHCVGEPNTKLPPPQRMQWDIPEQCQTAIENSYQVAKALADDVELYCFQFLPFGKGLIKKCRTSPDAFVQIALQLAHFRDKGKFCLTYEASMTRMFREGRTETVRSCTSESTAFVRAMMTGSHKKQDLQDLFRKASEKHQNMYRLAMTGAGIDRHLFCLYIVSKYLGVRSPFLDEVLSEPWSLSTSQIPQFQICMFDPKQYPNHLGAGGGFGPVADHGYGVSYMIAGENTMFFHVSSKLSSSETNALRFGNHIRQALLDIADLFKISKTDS

[5] = AUC (0 to 24 hrs) in BALB/c mouse plasma at 10 mg/kg, po administered via gavage every 24 hrs for 7 days measured post last dose by LC-MS/MS analysis; format: ADME, organism-based; parameters: dose 10 mg/kg, time < 24 hr, route oral
Method in brief: (§1)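 Male BALB/c mice, daily oral gavage at 10 mg/kg. Plasma and myocardium sampled 1, 4, 8 and 24 h after dosing, n = 3 per timepoint. […] Myocardium:plasma ratios taken from drug concentration or from AUC. Student's t-test used.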

[6] = Ratio of drug level in myocardium to plasma in Sprague-Dawley rat at 10 mg/kg, po administered via gavage every 24 hrs measured at 1 hr post dose by LC-MS/MS analysis; format: ADME, organism-based; settings: myocardium and plasma
Method in brief: (§2)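 Male Sprague-Dawley rats, daily oral dosing at 10 mg/kg. Plasma sampled at 1, 2, 4, 8 and 24 h after dosing, n = 3 per timepoint. Myocardium measured at 1 and 8 h. Myocardium:plasma ratio taken from drug concentration.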

[7] = Plasma concentration in Sprague-Dawley rat at 10 mg/kg, po administered via gavage every 24 hrs measured at 1 hr post dose by LC-MS/MS analysis; format: ADME, organism-based; method in brief: as §2
[8] = Plasma concentration in Sprague-Dawley rat at 10 mg/kg, po administered via gavage every 24 hrs measured at 2 hrs post last dose by LC-MS/MS analysis; format: ADME, organism-based; method in brief: as §2
[9] = Ratio of drug level in myocardium to plasma in BALB/c mouse at 10 mg/kg, po administered via gavage every 24 hrs for 7 days measured 4 hrs post last dose by LC-MS/MS analysis; format: ADME, organism-based; settings: myocardium and plasma; method in brief: as §1
[10] = Drug uptake in BALB/c mouse myocardium at 10 mg/kg, po administered via gavage every 24 hrs for 7 days measured 8 hrs post last dose by LC-MS/MS analysis; format: ADME, organism-based; settings: read-out: Drug uptake; method in brief: as §1
[11] = tested on: Heart; assay: Cardioprotective activity in Langendorff perfused C57BL/6 mouse heart perfused for 30 mins in presence of high fat; format: functional, tissue-based
[12] = Ratio of drug level in myocardium to plasma in Sprague-Dawley rat at 10 mg/kg, po administered via gavage every 24 hrs measured at 8 hrs post dose by LC-MS/MS analysis; format: ADME, organism-based; settings: myocardium and plasma; method in brief: as §2
[13] = Plasma concentration in Sprague-Dawley rat at 10 mg/kg, po administered via gavage every 24 hrs measured at 4 hrs post last dose by LC-MS/MS analysis; format: ADME, organism-based; method in brief: as §2
[14] = Drug uptake in Sprague-Dawley rat myocardium at 10 mg/kg, po administered via gavage every 24 hrs measured at 8 hrs post last dose by LC-MS/MS analysis; format: ADME, organism-based; settings: read-out: Drug uptake; method in brief: as §2
[15] = Plasma concentration in BALB/c mouse at 10 mg/kg, po administered via gavage every 24 hrs for 7 days measured 8 hrs post last dose by LC-MS/MS analysis; format: ADME, organism-based; method in brief: as §1
[16] = tested on: Heart; assay: Cardioprotective activity in Langendorff perfused C57BL/6 mouse heart assessed as increase in cardiac contractility at 10 uM perfused for 30 mins in presence of high fat relative to control; format: functional
Method in brief: (§3)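 Isolated C57BL/6 hearts (25-30 g) retrogradely perfused at constant 80 mmHg, 37 °C, 95% O2/5% CO2, with modified Krebs containing 1.2 mM sodium palmitate conjugated to 3% BSA. After 10 min stabilisation, 30 min perfusion with control buffer or compound at 2 or 10 µM. LVdP/dt max and min derived from LV pressure over 40 min; mean ± SEM, n = 12-19, 1-way ANOVA with Bonferroni.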

[17] = target: CYP2D6 (Homo sapiens, UniProt P10635); assay: Drug metabolism assessed as human CYP2D6-mediated compound degradation by measuring half life at 5 uM up to 45 mins in presence of NADPH by LC-MS/MS analysis; format: ADME
[18] = Ratio of AUC (0 to 24 hrs) in myocardium to plasma in BALB/c mouse at 10 mg/kg, po administered via gavage every 24 hrs for 7 days measured post last dose by LC-MS/MS analysis; format: ADME, organism-based; settings: myocardium and plasma, read-out: Ratio AUC; method in brief: as §1
[19] = Plasma concentration in BALB/c mouse at 10 mg/kg, po administered via gavage every 24 hrs for 7 days measured 4 hrs post last dose by LC-MS/MS analysis; format: ADME, organism-based; method in brief: as §1
[20] = Drug uptake in BALB/c mouse myocardium at 10 mg/kg, po administered via gavage every 24 hrs for 7 days measured 4 hrs post last dose by LC-MS/MS analysis; format: ADME, organism-based; settings: read-out: Drug uptake; method in brief: as §1
[21] = tested on: Heart; assay: Cardioprotective activity in Langendorff perfused C57BL/6 mouse heart assessed as increase in cardiac relaxation at 10 uM perfused for 30 mins in presence of high fat relative to control; format: functional; method in brief: as §3
[22] = tested on: Heart; assay: Cardioprotective activity against Langendorff perfused C57BL/6 mouse heart assessed as lusitropic effect at 10 uM measured for 40 mins reperfusion period in presence of high fat; format: functional, tissue-based; method in brief: as §3
[23] = Plasma concentration in Sprague-Dawley rat at 10 mg/kg, po administered via gavage every 24 hrs measured at 8 hrs post last dose by LC-MS/MS analysis; format: ADME, organism-based; method in brief: as §2
[24] = AUC (0 to 24 hrs) in BALB/c mouse myocardium at 10 mg/kg, po administered via gavage every 24 hrs for 7 days measured post last dose by LC-MS/MS analysis; format: ADME, organism-based; parameters: time < 24 hr, dose 10 mg/kg, route oral; method in brief: as §1
[25] = Ratio of drug level in myocardium to plasma in BALB/c mouse at 10 mg/kg, po administered via gavage every 24 hrs for 7 days measured 1 hr post last dose by LC-MS/MS analysis; format: ADME, organism-based; settings: myocardium and plasma; method in brief: as §1
[26] = Ratio of drug level in myocardium to plasma in BALB/c mouse at 10 mg/kg, po administered via gavage every 24 hrs for 7 days measured 8 hrs post last dose by LC-MS/MS analysis; format: ADME, organism-based; settings: myocardium and plasma; method in brief: as §1
[27] = Drug uptake in Sprague-Dawley rat myocardium at 10 mg/kg, po administered via gavage every 24 hrs measured at 1 hr post last dose by LC-MS/MS analysis; format: ADME, organism-based; settings: read-out: Drug uptake; method in brief: as §2
[28] = Drug uptake in BALB/c mouse myocardium at 10 mg/kg, po administered via gavage every 24 hrs for 7 days measured 1 hr post last dose by LC-MS/MS analysis; format: ADME, organism-based; settings: read-out: Drug uptake; method in brief: as §1
[29] = Plasma concentration in BALB/c mouse at 10 mg/kg, po administered via gavage every 24 hrs for 7 days measured at 1 hr post last dose by LC-MS/MS analysis; format: ADME, organism-based; method in brief: as §1

Sequence of CYP2D6 (P10635 whole entry): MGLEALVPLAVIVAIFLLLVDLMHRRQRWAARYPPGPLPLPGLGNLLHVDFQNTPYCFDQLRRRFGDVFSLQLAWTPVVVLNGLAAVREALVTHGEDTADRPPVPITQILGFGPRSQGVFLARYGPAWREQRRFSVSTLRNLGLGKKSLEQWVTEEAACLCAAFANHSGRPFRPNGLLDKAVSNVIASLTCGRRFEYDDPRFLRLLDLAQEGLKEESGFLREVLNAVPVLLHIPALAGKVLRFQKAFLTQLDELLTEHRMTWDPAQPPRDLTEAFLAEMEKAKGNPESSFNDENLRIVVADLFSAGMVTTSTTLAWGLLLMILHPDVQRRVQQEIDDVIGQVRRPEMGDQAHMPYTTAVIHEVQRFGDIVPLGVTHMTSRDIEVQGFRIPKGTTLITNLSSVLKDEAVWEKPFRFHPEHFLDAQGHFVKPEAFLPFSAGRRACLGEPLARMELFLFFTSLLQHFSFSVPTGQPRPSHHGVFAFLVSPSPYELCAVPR

Structure (SMILES): CC(C)(COP(=O)(O)OP(=O)(O)OC[C@H]1O[C@@H](n2cnc3c(N)ncnc32)[C@H](O)[C@@H]1OP(=O)(O)O)[C@@H](O)C(=O)NCCC(=O)NCCSC(=O)CC(=O)O [MALONYL-COENZYME A]
IC50 [4]: 1.2 µM

Structure (SMILES): OC1CCC(C(CC2CCCCN2)C2CCCCC2)CC1 (stereo unspecified)
IC50 [4]: 475 µM

Structure (SMILES): c1ccc(C(CC2CCCCN2)C2CCCCC2)cc1 (stereo unspecified)
half-life at 3 µM [1]: 4 min | half-life at 3 µM [2]: 0.933 h | Stability [3]: Stable

Structure (SMILES): C1CCC(CC(C2CCCC2)C2CCCC2)NC1 (stereo unspecified)
IC50 [4]: 19 µM | half-life at 3 µM [1]: 14 min | half-life at 3 µM [2]: 0.833 h | Stability [3]: Stable

Structure (SMILES): C1CCC(C(CC2CCCCN2)C2CCCCC2)CC1.O=C(O)/C=C\C(=O)O (stereo unspecified) [PERHEXILINE MALEATE]
IC50 [4]: 32 µM | half-life at 3 µM [1]: 10 min | half-life at 3 µM [2]: 1.63 h

Structure (SMILES): FC1CCC(C(CC2CCCCN2)C2CCCCC2)CC1 (stereo unspecified)
half-life at 5 µM [17]: 16 min | half-life at 3 µM [1]: 11 min | half-life at 3 µM [2]: 1.08 h | Stability [3]: Unstable

Further lines, with some results ahead:

half-life at 3 µM [1]: 20 min | half-life at 3 µM [2]: 1.28 h | Stability [3]: Stable
Structure (SMILES): CC1(C)CCC(C(CC2CCCCN2)C2CCCCC2)CC1 (stereo unspecified)

AUC at 24 h [5]: 3760 ng·h/mL | Kp at 1 h [6]: 15.3 | IC50 [4]: 45 µM | concentration at 1 h [7]: 386 ng/mL | concentration at 2 h [8]: 375 ng/mL | Kp at 4 h [9]: 10.9 | concentration at 8 h [10]: 1830 ng/mL | Kp at 8 h [12]: 7.2 | concentration at 4 h [13]: 297 ng/mL | concentration at 8 h [14]: 1290 ng/mL | concentration at 8 h [15]: 192 ng/mL | half-life at 5 µM [17]: 104 min | Kp [18]: 8.6 | half-life at 3 µM [1]: 72 min | half-life at 3 µM [2]: > 8.33 h | concentration at 4 h [19]: 172 ng/mL | concentration at 4 h [20]: 1880 ng/mL | concentration at 8 h [23]: 179 ng/mL | AUC at 24 h [24]: 32400 ng·h/mL | Kp at 1 h [25]: 10.7 | Kp at 8 h [26]: 9.5 | concentration at 1 h [27]: 5910 ng/mL | concentration at 1 h [28]: 3730 ng/mL | concentration at 1 h [29]: 346 ng/mL | Stability [3]: Stable
Structure (SMILES): FC1(F)CCC(C(CC2CCCCN2)C2CCCCC2)CC1 (stereo unspecified)
Activity [11]: Dose-dependent effect | fold change (FC) [16]: 1.8 | fold change (FC) [21]: 2.7 | Activity [22]: Active

IC50 [4]: 88 µM | half-life at 5 µM [17]: > 150 min | half-life at 3 µM [1]: > 1500 min | half-life at 3 µM [2]: > 66.7 h | Stability [3]: Stable
Structure (SMILES): FC1(F)CCC(C(CC2CCCCN2)C2CCC(F)(F)CC2)CC1 (stereo unspecified)

half-life at 3 µM [1]: 3 min | half-life at 3 µM [2]: 0.45 h | Stability [3]: Stable
Structure (SMILES): C1CCC(CC(C2CCCC2)C2CC2)NC1 (stereo unspecified)
